Data from ChEMBL document CHEMBL3097997, “Synthesis and anticancer activities of thieno[3,2-d]pyrimidines as novel HDAC inhibitors” (Bioorg Med Chem, 2014).

What was measured:
MCF7 = assay: Antiproliferative activity against human MCF7 cells after 72 hrs by MTT assay; assay type: functional, cell-based; conditions: MCF7, 72 h
HeLa = assay: Antiproliferative activity against human HeLa cells after 72 hrs by MTT assay; assay type: functional, cell-based
HCT-116 [1] = assay: Antiproliferative activity against human HCT116 cells after 72 hrs by MTT assay; assay type: functional, cell-based; conditions: HCT-116, 72 h
[2] = molecular target: Histone deacetylase (Homo sapiens) (UniProt Q13547+O15379+Q9UBN7+Q92769+Q9UQL6+Q8WUI4+Q9BY41+Q96DB2+P56524+Q9UKV0+Q969S8); conditions: HeLa, at 1 µM
HCT-116 [3] = assay: Cell cycle arrest in human HCT116 cells assessed as accumulation at sub G1 phase after 24 hrs by propidium iodide staining-based flow cytometric analysis; assay type: functional
In short: (§1)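 HCT-116 cells seeded at 2 × 10^5 per well in six-well plates, treated 24 h with compound at 2.5, 5 or 10 μM alongside untreated control, then harvested, fixed in cold 70% ethanol and stained with PI solution (final 50 μg/mL PI, 0.1 mg/mL RNase A, 0.05% Triton X-100) for 40 min at 37 °C. Phase distribution read by flow cytometry.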

HCT-116 [4] = assay: Cell cycle arrest in human HCT116 cells assessed as accumulation at G2/M phase at 10 uM after 24 hrs by propidium iodide staining-based flow cytometric analysis (reference value: 15.6%); assay type: functional; in short: as §1
HCT-116 [5] = assay: Cell cycle arrest in human HCT116 cells assessed as accumulation at S phase at 10 uM after 24 hrs by propidium iodide staining-based flow cytometric analysis (reference value: 36.3%); assay type: functional; in short: as §1
HCT-116 [6] = assay: Cell cycle arrest in human HCT116 cells assessed as accumulation at G1 phase at 10 uM after 24 hrs by propidium iodide staining-based flow cytometric analysis (reference value: 48.1%); assay type: functional; in short: as §1
HCT-116 [7] = assay: Cell cycle arrest in human HCT116 cells assessed as accumulation at sub G1 phase at 10 uM after 24 hrs by propidium iodide staining-based flow cytometric analysis relative to control; assay type: functional; in short: as §1
HCT-116 [8] = assay: Cell cycle arrest in human HCT116 cells assessed as accumulation at G2/M phase at 5 uM after 24 hrs by propidium iodide staining-based flow cytometric analysis (reference value: 15.6%); assay type: functional; in short: as §1
HCT-116 [9] = assay: Cell cycle arrest in human HCT116 cells assessed as accumulation at S phase at 5 uM after 24 hrs by propidium iodide staining-based flow cytometric analysis (reference value: 36.3%); assay type: functional; in short: as §1
HCT-116 [10] = assay: Cell cycle arrest in human HCT116 cells assessed as accumulation at G1 phase at 5 uM after 24 hrs by propidium iodide staining-based flow cytometric analysis (reference value: 48.1%); assay type: functional; in short: as §1
HCT-116 [11] = assay: Cell cycle arrest in human HCT116 cells assessed as accumulation at sub G1 phase at 5 uM after 24 hrs by propidium iodide staining-based flow cytometric analysis relative to control; assay type: functional; in short: as §1
HCT-116 [12] = assay: Cell cycle arrest in human HCT116 cells assessed as accumulation at G2/M phase at 2.5 uM after 24 hrs by propidium iodide staining-based flow cytometric analysis (reference value: 15.6%); assay type: functional; in short: as §1
HCT-116 [13] = assay: Cell cycle arrest in human HCT116 cells assessed as accumulation at S phase at 2.5 uM after 24 hrs by propidium iodide staining-based flow cytometric analysis (reference value: 36.3%); assay type: functional; in short: as §1
HCT-116 [14] = assay: Cell cycle arrest in human HCT116 cells assessed as accumulation at G1 phase at 2.5 uM after 24 hrs by propidium iodide staining-based flow cytometric analysis (reference value: 48.1%); assay type: functional; in short: as §1
HCT-116 [15] = assay: Cell cycle arrest in human HCT116 cells assessed as accumulation at sub G1 phase at 2.5 uM after 24 hrs by propidium iodide staining-based flow cytometric analysis relative to control; assay type: functional; in short: as §1
Histone deacetylase = assay: Inhibition of HDAC in human HeLa cell nuclear extract using fluor de Lys as substrate after 15 mins by fluorimetric analysis; assay type: protein assay
In short: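 Fluorimetric HDAC kit assay: HeLa nuclear extract (15 μL) combined with 10 μL of 5× compound, then 25 μL fluorogenic substrate added; deacetylation ran 15 min at room temperature and was stopped with TSA-containing developer. Fluorescence read after a further 15 min at excitation 360 nm, emission 460 nm.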

SMILES	IC50 (MCF7) [µM]	IC50 (HeLa) [µM]	IC50 (HCT-116 [1]) [µM]	inhibition [2] [%]	IC50 (Histone deacetylase) [µM]	also measured
O=C(CCCCCOc1cccc(-c2nc(N3CCOCC3)c3sccc3n2)c1)NO	9.9	2.4	12.2	18.7	–	–
O=C(CCCCCCCCOc1cccc(-c2nc(N3CCOCC3)c3sccc3n2)c1)NO	> 20	20	> 20	40.6	–	–
O=C(CCCCCOc1ccc(-c2nc(N3CCOCC3)c3sccc3n2)cc1)NO	> 20	12	14	18.8	–	–
O=C(CCCCCCOc1cccc(-c2nc(N3CCOCC3)c3sccc3n2)c1)NO	4.8	4	4	76.8	0.38	Activity (HCT-116 [3]): Dose-dependent effect; Activity (HCT-116 [4]): 26.5%; Activity (HCT-116 [5]): 20.8%; Activity (HCT-116 [6]): 50.3%; Activity (HCT-116 [7]): 44.5%; Activity (HCT-116 [8]): 31.4%; Activity (HCT-116 [9]): 18.9%; Activity (HCT-116 [10]): 49.7%; Activity (HCT-116 [11]): 42.2%; Activity (HCT-116 [12]): 16.8%; Activity (HCT-116 [13]): 15.2%; Activity (HCT-116 [14]): 68.1%; Activity (HCT-116 [15]): 30.5%
O=C(CCCCCCCCOc1ccc(-c2nc(N3CCOCC3)c3sccc3n2)cc1)NO	18	19	10.1	25.4	–	–
O=C(CCCCCCCOc1cccc(-c2nc(N3CCOCC3)c3sccc3n2)c1)NO	11	11.9	6.1	72	0.61	–
O=C(CCCCCCCOc1ccc(-c2nc(N3CCOCC3)c3sccc3n2)cc1)NO	10	7.4	2.9	73.8	0.49	–
O=C(CCCCCCOc1ccc(-c2nc(N3CCOCC3)c3sccc3n2)cc1)NO	5.2	3	5.5	61.7	–	–
